Source: ChEMBL document CHEMBL1132696, “Design of antineoplastic agents based on the "2-phenylnaphthalene-type" structural pattern. 4. Synthesis and biological activity of 2-chloro-3-(substituted phenoxy)-1, 4-naphthoquinones and related 5,8-dihydroxy-1,4-naphthoquinones” (J Med Chem, 1999)

Experiments:
[1] = test system: NCI; test: Complete inhibition of cell growth of 60-human tumor cell line detected by National Cancer Institute.; type: functional, cell-based; conditions: read-out: Log IC50 (converted)
In short: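 National Cancer Institute preclinical 60 human tumour cell line drug discovery screen. Read-out is the log IC₅₀ (M) at which complete inhibition of cell growth is detected in at least one cell line. Scored qualitatively: +++ at -7.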

[2] = biological target: DNA topoisomerase II (Homo sapiens) (UniProt P11388+Q02880); test: Relative activity to induce mammalian DNA topoisomerase II-mediated DNA cleavage; type: functional
[3] = test system: SCLC; test: Cytotoxicity in SCLC (human lung carcinoma) cell line.; type: functional, cell-based
[4] = test system: HL-60; test: Cytotoxicity in HL-60 (human leukemia) cell line.; type: functional, cell-based

| SMILES | Activity [2] | concentration for complete growth inhibition [1] | IC50 [3] | IC50 [4] |
| --- | --- | --- | --- | --- |
| O=C1c2oc3cc(O)cc(O)c3c2C(=O)c2c(O)ccc(O)c21 | 2000 | 100 nM | 1.5 µM | 0.39 µM |
| O=C1C(Cl)=C(Oc2cc(O)cc(O)c2)C(=O)c2c(O)ccc(O)c21 | 200 | 1000 nM | 0.5 µM | 0.25 µM |
| Cc1ccc[n+](C2=C([O-])C(=O)c3c(O)ccc(O)c3C2=O)c1 | 0.5 | – | > 10 µM | 30 µM |
| COc1cc(OC)cc(OC2=C(Cl)C(=O)c3c(OC(C)=O)ccc(OC(C)=O)c3C2=O)c1 | 50 | 1000 nM | 1.1 µM | 0.5 µM |
| O=C1C(Cl)=C(Oc2cccc(O)c2)C(=O)c2c(O)ccc(O)c21 | 100 | 1000 nM | 0.45 µM | 0.16 µM |
| COc1cccc(OC2=C(Cl)C(=O)c3c(OC(C)=O)ccc(OC(C)=O)c3C2=O)c1 | 200 | 1000 nM | 5 µM | 0.2 µM |
| O=C1C=CC(=O)c2c(O)c(Oc3ccccc3)c(Oc3ccccc3)c(O)c21 | 500 | 100 nM | 0.1 µM | 0.13 µM |
| COc1cccc(OC2=C(Oc3cccc(OC)c3)C(=O)c3c(OC)ccc(OC)c3C2=O)c1 | 0 | 100 nM | 1 µM | 0.16 µM |
| O=C1C=CC(=O)c2c(O)c(Oc3ccccc3)c(Cl)c(O)c21 | 4000 | 100 nM | 0.25 µM | 0.22 µM |
| COc1cccc(OC2=C(Cl)C(=O)c3c(O)ccc(O)c3C2=O)c1 | 800 | 1000 nM | 0.5 µM | 0.2 µM |
| O=C1c2ccccc2C(=O)c2c1oc1cc(O)cc(O)c21 | > 100000 | 1000 nM | 1.03 µM | – |
| O=C1C=CC(=O)c2c(O)c(Cl)c(Cl)c(O)c21 | – | – | 0.3 µM | 0.049 µM |
| COc1cc(OC)cc(OC2=C(Cl)C(=O)c3c(O)ccc(O)c3C2=O)c1 | 50 | 1000 nM | 0.75 µM | 0.07 µM |

Second part, led by results:

| Activity [2] | SMILES | concentration for complete growth inhibition [1] | IC50 [3] | IC50 [4] |
| --- | --- | --- | --- | --- |
| 2 | COc1cc(OC)c2c3c(oc2c1)C(=O)c1c(OC)ccc(OC)c1C3=O | 10000 nM | > 10 µM | 128 µM |
| 10 | COc1ccc(OC)c2c1C(=O)C(Cl)=C(Oc1cccc(O)c1)C2=O | 1000 nM | 0.3 µM | 0.067 µM |
| 2 | COc1ccc2c3c(oc2c1)C(=O)c1c(OC)ccc(OC)c1C3=O | – | 1 µM | 14.5 µM |
| 10 | COc1c(Cl)c(Cl)c(OC)c2c1C(=O)C=CC2=O | – | 0.75 µM | 1 µM |
| 20 | COc1cccc(OC2=C(Cl)C(=O)c3c(OC)ccc(OC)c3C2=O)c1 | 1000 nM | 2 µM | 0.44 µM |
| 200 | COc1ccc(OC)c2c1C(=O)C(Cl)=C(Cl)C2=O | – | 1 µM | 0.22 µM |
| 100 | COc1cc(OC)cc(OC2=C(Cl)C(=O)c3c(OC)ccc(OC)c3C2=O)c1 | 1000 nM | 2 µM | 0.12 µM |
